One may read the MIC as the lowest concentration found to suppress growth. A higher MIC goes with weaker potency.

≈ marks a conversion by molar mass, not a printed value.

Experimental findings from ChEMBL document CHEMBL4477218 (J Med Chem, 2016) are described below.

Holding throughout (format): functional
For assay [1], the system named is Staphylococcus aureus. The experiment in a line: Antibacterial activity against TMP/methicillin-resistant Staphylococcus aureus ATCC 43300 after 18 hrs by CLSI M100-S16 method. The following applies: ATCC 43300, 18 h. Put shortly: (§1)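 Broth microdilution per CLSI guideline in Isosensitest broth, final inoculum 5 x 10^5 CFU/mL, 18 h at 37 °C. Growth read at A600. MIC taken as the lowest inhibitor concentration visually inhibiting growth, confirmed colorimetrically with Presto Blue. Isosensitest broth with 10 µg/mL thymidine used to check off-target antibacterial activity. Mutant strains were selected on agar containing 6x MIC of an earlier propargyl-linked antifolate and sequenced.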

Assay [2] relates to Staphylococcus aureus. The experiment in a line: Antibacterial activity against TMP/methicillin-resistant Staphylococcus aureus harboring DHFR F98Y mutant after 18 hrs by CLSI M100-S16 method. A digest of the protocol: as §1
Assay [3] has as its system Staphylococcus aureus. The experiment in a line: Antibacterial activity against TMP/methicillin-resistant Staphylococcus aureus harboring DHFR H149R mutant after 18 hrs by CLSI M100-S16 method. A digest of the protocol: as §1
Assay [4] deals with Staphylococcus aureus. The experiment in a line: Antibacterial activity against TMP/methicillin-resistant Staphylococcus aureus harboring DHFR F98Y/H149R double mutant after 18 hrs by CLSI M100-S16 method. A digest of the protocol:
as §1

Assay [5] relates to Staphylococcus aureus. The experiment in a line: Antibacterial activity against TMP/methicillin-resistant Staphylococcus aureus harboring DHFR H30N mutant after 18 hrs by CLSI M100-S16 method. Put shortly: as §1
For assay [6], the system named is Staphylococcus aureus. The experiment in a line: Antibacterial activity against TMP/methicillin-resistant Staphylococcus aureus harboring DHFR H30N/F98Y double mutant after 18 hrs by CLSI M100-S16 method. Put shortly: as §1

Regarding `CCc1nc(N)nc(N)c1C#C[C@H](C)c1cc(OC)cc(-c2ccc(C(=O)O)cc2)c1`, the MIC with Staphylococcus aureus [1] worked out at 0.0098 µg/mL (≈ 0.0235 µM); with Staphylococcus aureus [2] it was 0.0781 µg/mL (≈ 0.188 µM); in the assay on Staphylococcus aureus [3], 0.0391 µg/mL (≈ 0.0939 µM); with Staphylococcus aureus [4] it was 2.5 µg/mL (≈ 6 µM).
As to `CCc1nc(N)nc(N)c1C#C[C@H](C)c1cc(-c2ccc(C(=O)O)cc2)ccc1OC`, the minimal inhibitory concentration (MIC) with Staphylococcus aureus [1] was 0.0391 µg/mL (≈ 0.0939 µM); in the assay with Staphylococcus aureus [2], 0.156 µg/mL (≈ 0.375 µM); in the assay on Staphylococcus aureus [5], 0.156 µg/mL (≈ 0.375 µM); against Staphylococcus aureus [3] it was 0.0781 µg/mL (≈ 0.188 µM); against Staphylococcus aureus [6] it was more than 40 µg/mL; in the assay on Staphylococcus aureus [4], more than 40 µg/mL.
Turning to `CCc1nc(N)nc(N)c1C#CC(C)c1cc(-c2ccncc2)ccc1OC` (centres undefined), the MIC turned out to be 0.625 µg/mL (≈ 1.67 µM) against Staphylococcus aureus [1]; 2.5 µg/mL (≈ 6.69 µM) with Staphylococcus aureus [2]; 2.5 µg/mL (≈ 6.69 µM) against Staphylococcus aureus [5]; 2.5 µg/mL (≈ 6.69 µM) with Staphylococcus aureus [3]; 20 µg/mL (≈ 53.6 µM) in the assay with Staphylococcus aureus [6]; 40 µg/mL (≈ 107 µM) with Staphylococcus aureus [4].
For `CCc1nc(N)nc(N)c1C#CCc1cc(OC)c(OC)c(-c2ccncc2)c1`, the MIC turned out to be 0.0195 µg/mL (≈ 0.0501 µM) in the assay on Staphylococcus aureus [1]; 0.625 µg/mL (≈ 1.6 µM) in the assay with Staphylococcus aureus [2]; 0.625 µg/mL (≈ 1.6 µM) with Staphylococcus aureus [5]; 0.625 µg/mL (≈ 1.6 µM) against Staphylococcus aureus [3]; 20 µg/mL (≈ 51.4 µM) in the assay with Staphylococcus aureus [6]; 40 µg/mL (≈ 103 µM) in the assay with Staphylococcus aureus [4].
Consider `CCc1nc(N)nc(N)c1C#CC(C)c1cc2c(c(-c3ccncc3)c1)OCO2` (centres undefined), for which the MIC was determined as 0.0781 µg/mL (≈ 0.202 µM) in the assay on Staphylococcus aureus [1]; 1.25 µg/mL (≈ 3.23 µM) against Staphylococcus aureus [2]; 5 µg/mL (≈ 12.9 µM) with Staphylococcus aureus [5]; 5 µg/mL (≈ 12.9 µM) in the assay with Staphylococcus aureus [3]; 40 µg/mL (≈ 103 µM) in the assay with Staphylococcus aureus [6]; 40 µg/mL (≈ 103 µM) in the assay with Staphylococcus aureus [4].
Consider `CCc1nc(N)nc(N)c1C#CCc1cc(OC)cc(-c2ccc(C(=O)O)cc2)c1`, for which the MIC was determined as 0.0195 µg/mL (≈ 0.0485 µM) with Staphylococcus aureus [1]; 0.156 µg/mL (≈ 0.388 µM) with Staphylococcus aureus [2]; 0.156 µg/mL (≈ 0.388 µM) in the assay with Staphylococcus aureus [5]; 0.156 µg/mL (≈ 0.388 µM) against Staphylococcus aureus [3]; 5 µg/mL (≈ 12.4 µM) in the assay with Staphylococcus aureus [6]; 10 µg/mL (≈ 24.8 µM) in the assay with Staphylococcus aureus [4].
`CCc1nc(N)nc(N)c1C#C[C@@H](C)c1cc(OC)cc(-c2ccc(C(=O)O)cc2)c1`: the MIC amounted to 0.0098 µg/mL (≈ 0.0235 µM) in the assay on Staphylococcus aureus [1]; 0.0781 µg/mL (≈ 0.188 µM) with Staphylococcus aureus [5]; 0.0781 µg/mL (≈ 0.188 µM) in the assay with Staphylococcus aureus [3]; 1.25 µg/mL (≈ 3 µM) in the assay with Staphylococcus aureus [6]; 1.25 µg/mL (≈ 3 µM) with Staphylococcus aureus [4].
As for `CCc1nc(N)nc(N)c1C#C[C@@H](C)c1cc(-c2ccncc2)ccc1OC`, the minimal inhibitory concentration (MIC) in the assay on Staphylococcus aureus [1] came to 0.0195 µg/mL (≈ 0.0522 µM); in the assay with Staphylococcus aureus [2], 1.25 µg/mL (≈ 3.35 µM); against Staphylococcus aureus [5], 0.625 µg/mL (≈ 1.67 µM); with Staphylococcus aureus [3], 1.25 µg/mL (≈ 3.35 µM); against Staphylococcus aureus [6] it was 10 µg/mL (≈ 26.8 µM); against Staphylococcus aureus [4] it was 20 µg/mL (≈ 53.6 µM).
On to `CCc1nc(N)nc(N)c1C#C[C@H](C)c1cc2c(c(-c3ccncc3)c1)OCO2`, for which the minimum inhibitory concentration (MIC) is 0.0195 µg/mL (≈ 0.0503 µM) in the assay on Staphylococcus aureus [1]; 1.25 µg/mL (≈ 3.23 µM) against Staphylococcus aureus [2]; 2.5 µg/mL (≈ 6.45 µM) against Staphylococcus aureus [5]; 2.5 µg/mL (≈ 6.45 µM) against Staphylococcus aureus [3]; 20 µg/mL (≈ 51.6 µM) against Staphylococcus aureus [6]; 20 µg/mL (≈ 51.6 µM) with Staphylococcus aureus [4].
Regarding `CCc1nc(N)nc(N)c1C#CCc1cc(-c2ccc(C(=O)O)cc2)ccc1OC`, the MIC with Staphylococcus aureus [1] was 0.0195 µg/mL (≈ 0.0485 µM); against Staphylococcus aureus [2], 0.156 µg/mL (≈ 0.388 µM); against Staphylococcus aureus [5] it was 0.156 µg/mL (≈ 0.388 µM); in the assay with Staphylococcus aureus [3], 0.156 µg/mL (≈ 0.389 µM); in the assay with Staphylococcus aureus [6], 6.25 µg/mL (≈ 15.5 µM); against Staphylococcus aureus [4], more than 50 µg/mL.
For the compound `CCc1nc(N)nc(N)c1C#CC(C)c1cc(OC)cc(-c2ccncc2)c1` (centres undefined), the MIC against Staphylococcus aureus [1] was found to be 0.0781 µg/mL (≈ 0.209 µM); against Staphylococcus aureus [2] it was 2.5 µg/mL (≈ 6.69 µM); with Staphylococcus aureus [5], 2.5 µg/mL (≈ 6.69 µM); against Staphylococcus aureus [3] it was 2.5 µg/mL (≈ 6.69 µM); in the assay on Staphylococcus aureus [6] it was 20 µg/mL (≈ 53.6 µM); in the assay with Staphylococcus aureus [4] it was 80 µg/mL (≈ 214 µM).
Consider `CCc1nc(N)nc(N)c1C#C[C@H](C)c1cc(OC)cc(-c2ccncc2)c1`, for which the MIC in the assay with Staphylococcus aureus [1] stood at 0.0391 µg/mL (≈ 0.105 µM); against Staphylococcus aureus [2] it was 0.625 µg/mL (≈ 1.67 µM); in the assay with Staphylococcus aureus [5], 0.625 µg/mL (≈ 1.67 µM); in the assay with Staphylococcus aureus [3], 0.625 µg/mL (≈ 1.67 µM); against Staphylococcus aureus [6], 40 µg/mL (≈ 107 µM); in the assay with Staphylococcus aureus [4] it was 20 µg/mL (≈ 53.6 µM).
